Rev-erbA mod: Rev-erb alpha (human) modulation; Rev-erbα–FITC-DNA binding, fluorescence polarization, 90 min; activity, % at 10 µM; P20393; 0.79% of 370,000 active;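 active = activity above about 14%, limit read from the data; passing the limit was not always enough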;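 also: 0% = DMSO wells with 35 nM protein and 100% = DMSO wells with 750 nM protein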
Target sequence (P20393 whole entry, looked up): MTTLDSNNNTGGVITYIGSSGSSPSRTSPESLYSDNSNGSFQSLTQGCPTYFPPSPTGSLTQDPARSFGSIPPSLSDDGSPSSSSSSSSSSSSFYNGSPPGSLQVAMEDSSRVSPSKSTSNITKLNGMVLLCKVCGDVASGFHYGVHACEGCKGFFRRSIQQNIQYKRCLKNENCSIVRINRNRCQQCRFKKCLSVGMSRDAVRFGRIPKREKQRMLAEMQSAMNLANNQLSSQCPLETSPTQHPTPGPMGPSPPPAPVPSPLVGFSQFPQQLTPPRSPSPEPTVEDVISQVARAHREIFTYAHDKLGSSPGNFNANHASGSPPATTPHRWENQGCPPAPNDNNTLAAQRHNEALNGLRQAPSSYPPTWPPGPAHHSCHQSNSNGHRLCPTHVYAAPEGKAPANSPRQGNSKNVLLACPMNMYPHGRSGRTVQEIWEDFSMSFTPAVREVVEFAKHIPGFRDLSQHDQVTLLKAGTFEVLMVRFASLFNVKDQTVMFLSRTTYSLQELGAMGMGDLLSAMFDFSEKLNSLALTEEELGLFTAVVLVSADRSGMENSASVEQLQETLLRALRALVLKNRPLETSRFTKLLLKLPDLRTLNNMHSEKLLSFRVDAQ
NR2E3 ag-1: activates human NR2E3 receptor | Q9Y5X4 | CHO-S Gal4-NCOR/VP16-NR2E3 two-hybrid, luciferase | inhibition of corepressor binding, % at 3.98 µM | 0.35% of 360,000 active | AID 602229;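 active = inhibition above the mean of all tested compounds plus 3 SD, cut at about 70% in these data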;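 also: 0% = DMSO with NR2E3 transfected cells and 100% = cells lacking NR2E3 construct; higher means lower luciferase signal from less NR2E3 corepressor binding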
PG9 Ab binder: binds the HIV-1 gp120 antibody PG9; TR-FRET gp120-PG9 antibody binding; inhibition, % at 6.7 µM; 0.43% of 360,000 active; AID 624416; in the data active = inhibition above about 8.5%
NR2E3 ag-2: agonists of human nuclear receptor NR2E3 | Q9Y5X4 | GST-NR2E3/biotin-RetCOR TR-FRET, 1536-well | inhibition of corepressor binding, % at 4.78 µM | 0.12% of 320,000 active | AID 2300;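 active = percent inhibition above the cutoff of mean plus 3 SD of all tested compounds, set per screening campaign, cut at about 20% in these data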;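 also: 0% = DMSO wells and 100% = biotin wells as full block of FRET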
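Material: NR2E3–RetCOR corepressor complex | Quantity: 1.35 nM GST-tagged NR2E3 final | Schedule: 5 h at 4 °C | Replication: Singlicate compound wells | Reagent: RetCOR corepressor, biotinylated, 7 nM | Controls: Biotin wells as high control, 0.6% DMSO wells as low control | Signal: TR-FRET, Eu(K)-anti-GST donor, streptavidin-D2 acceptor, ex 340, em 617/671 nm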
VLA-4 inh: inhibition in a human VLA-4 binding assay; VLA-4 expressing cells, ligand binding flow cytometry; inhibition, % (about 7 µM as worked out from the volumes in the protocol); 0.2% of 330,000 active; in the data active = inhibition above about 50%
NR1D1 mod conf: Rev-erb alpha (human) modulation, hit confirmation | shares compounds with Rev-erbA mod | Rev-erb alpha FITC-DNA binding, fluorescence polarization, 90 min | activation, % at 25 µM | 61% of 3,000 active;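 active = activation at or above a set limit, or at least 3 SD above the negative control mean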;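 also: 0% = 35 nM protein with DMSO and 100% = 750 nM protein high control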
RORg counter: affects RORgamma DNA binding in a Rev-erb alpha counter-screen; IC50, µM; purified RORgamma protein-FITC-DNA binding, fluorescence polarization; 8% of 910 active; shares compounds with Rev-erbA mod;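 active = Compounds whose fitted half-maximal concentration for disrupting protein-DNA binding is below 10 micromolar; the record names Rev-erb in its text, so the target is in doubt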
Numbers without * were called inactive; i = inactive; nt = no result given. Shown are actives, neighbours in structure and some others; about 1.6% of the full set was active somewhere.

SMILES	Rev-erbA mod	NR2E3 ag-1	PG9 Ab binder	NR2E3 ag-2	VLA-4 inh	NR1D1 mod conf	others
CCN(CC)c1ccc(S(=O)(=O)N2CCCCC2)cc1NC(=O)C1CSC2(C)CCC(=O)N12 (stereo not drawn)	23*	-2	1	1	-21	22*
O=C(CSc1nc2ccccc2c(=O)n1-c1ccc(F)cc1)Nc1ccc(N2CCOCC2)cc1	-5	-12	0	2	15	nt
Cn1nnnc1Sc1ncnc2scc(-c3cccc(C(F)(F)F)c3)c12	2	42	0	nt	-2	nt
COc1ccc(-c2ccc(-c3noc(-c4ccccc4C)n3)c(OC)n2)cc1	40*	-32	2	5	-4	11
Cc1cc(=O)oc2cc(OCC3CC(c4ccc(Cl)cc4)=NO3)ccc12 (stereo not drawn)	80*	23	-1	6	2	72*	RORg counter=i
COc1ccc(S(=O)(=O)Nc2ccc3c(c2)n(C)c(=O)n3C)cc1OC	-3	-29	-1	2	3	nt
COc1ccc(/C=N/NC(=O)C(=O)N2CCCCCC2)cc1[N+](=O)[O-]	3	5	-1	-2	-6	nt
CN(C)/C=N/c1ncc(C(=O)c2ccc(-c3ccccc3)cc2)s1	17*	-50	2	4	2	10
Cc1ccc(N(Cc2cc3ccc(C)cc3[nH]c2=O)S(=O)(=O)c2ccccc2)cc1	34*	-22	-1	-1	9	19*
O=C(c1nc2ccccn2c1CNCCCn1nnc2ccccc21)N1CCOCC1	1	9	-1	-2	4	nt
COc1cccc(-n2c([S-])c(C(=O)Nc3ccc(S(=O)(=O)N4CCOCC4)cc3)[n+]3cc(C(N)=O)ccc23)c1	62*	-6	-2	-2	-5	63*	RORg counter=i
COc1ccccc1Oc1ccc2c(c1)C(=O)N(c1ccccc1)C2=O	67*	-26	1	-2	24	48*	RORg counter=>40
CC1=C2NC(N)=[N+](Cc3ccc4c(c3)OCO4)CC2NOC1 (stereo not drawn)	1	nt	nt	nt	nt	nt
O=C(OC12CCCN(C1)/C(=C/c1ccc(Cl)cc1)C2)c1ccc(Cl)cc1 (stereo not drawn)	-3	nt	nt	nt	nt	nt
O=c1oc2ccccc2cc1-c1nc(-c2ccccc2)no1	nt	-37	nt	1	-11	nt
NNC(=O)Cn1nc2n(c1=O)-c1ccccc1SC2	-1	-15	-1	2	-84	nt
Cc1ccc2nc(-c3ccc(NC(=O)CSc4nnc(-c5cc(-c6ccc(F)cc6)n[nH]5)n4N)cc3)sc2c1	9	nt	nt	nt	nt	nt
COC(=O)Cn1c(=NC(=O)c2cccc(OC)c2)sc2cc(OC)ccc21	31*	-48	0	1	1	23*
CCc1nc(SCC(=O)Nc2nccs2)c2oc3ccccc3c2n1	15*	8	6	-2	7	18*
Cc1ccc(-n2c(SCC(=O)N/N=C/C=C\c3ccccc3[N+](=O)[O-])nnc2-c2ccccc2)cc1	-3	nt	nt	nt	nt	nt
CCCCCCCCNS(=O)(=O)CC1NCc2cc(F)ccc21 (stereo not drawn)	-1	nt	nt	nt	nt	nt
COc1ccccc1Oc1ccc2c(c1)C(=O)N(c1ccc(C)cc1)C2=O	28*	-50	1	-1	22	31*
O=C(CSc1nnc(-c2ccccc2)n1-c1ccc(Cl)cc1)NN=Cc1c[nH]c2ccccc12	-2	nt	nt	nt	nt	nt
C=CCNC(=S)Nc1sc2c(c1C(=O)OCC)CC(C(C)C)OC2 (stereo not drawn)	-3	-15	0	2	-3	nt
C/C(=N\NC(=S)NCc1ccccc1)c1ccc(C(C)(C)C)cc1	0	-7	-1	1	15	nt
SMILES	Rev-erbA mod	NR2E3 ag-1	PG9 Ab binder	NR2E3 ag-2	VLA-4 inh	NR1D1 mod conf	others
O=c1sc(N2CCN(c3ccccc3F)CC2)nc2ccsc12	24*	-115	-2	4	-1	14*
Cc1c(NC(=O)C2CCCN(S(=O)(=O)c3c(C(C)C)cc(C(C)C)cc3C(C)C)C2)c(=O)n(-c2ccccc2)n1C (stereo not drawn)	28*	nt	nt	nt	nt	24*
O=C(Nc1ccccc1)c1ccc(N2CCN(c3ccccc3)CC2)c(S(=O)(=O)N2CCOCC2)c1	61*	-8	-2	1	20	29*
Cc1ccc(OCCN2CCC2(C)C(=O)NCc2cccc3ccccc23)cc1 (stereo not drawn)	-1	-28	-1	nt	nt	nt
COc1ccc(C2CC3CN(C4CCCCC4)C(=O)C3N2C)cc1 (stereo not drawn)	2	nt	nt	nt	nt	nt
O=C(Cc1ccc(NC2=NC3CS(=O)(=O)CC3S2)cc1)N1CCN(c2ccc(F)cc2)CC1 (stereo not drawn)	-1	-6	-1	1	-2	nt
O=c1[nH]cnc2cc(-c3ccccc3)sc12	2	-71	1	1	11	nt
Cc1ccccc1N1C(=O)c2cccc3c(N(C)CCO)ccc(c23)C1=O	40*	5	-2	-6	-2	38*
COc1ccc(-c2csc3ncnc(N4CCN(S(=O)(=O)c5cccc(Br)c5)CC4)c23)cc1	16*	2	7	-2	-8	18*
CC1(c2ccc(OC(F)F)cc2)NC(=O)N(CC(=O)Nc2ccccc2)C1=O (stereo not drawn)	4	-31	1	-1	-5	nt
Cc1[nH]n(C(N)=S)c(=O)c1N=Nc1cc(-c2ccc(Br)cc2)[nH]n1	14*	-3	1	1	29	12
CCOc1cccc2cc(-c3cn4cc(C)ccc4n3)c(=O)oc12	53*	-42	3	1	12	25*
CCOC(=O)C1=C(C#N)C(C(=O)OCC)c2ncccc21 (stereo not drawn)	34*	5	2	nt	nt	22*
N#Cc1ccc(CSc2nc3sc4c(c3c(=O)n2-c2ccc(Br)cc2)CCCC4)cc1	23*	nt	nt	nt	nt	9
CO[C@H]1O[C@H](CO)[C@H](O[C@@H]2OC(C(=O)O)[C@@H](O[C@H]3O[C@H](COS(=O)(=O)O)[C@H](O[C@@H]4OC(C(=O)O)[C@@H](O[C@H]5O[C@H](CO)[C@H](O[C@@H]6OC(C(=O)O)[C@@H](O[C@H]7O[C@H](COS(=O)(=O)O)[C@H](O[C@@H]8OC(C(=O)O)=C[C@H](O)C8OS(=O)(=O)O)[C@H](O)[C@H]7NC(C)=O)[C@H](O)[C@H]6O)[C@H](O)[C@H]5NC(C)=O)[C@H](O)[C@H]4O)[C@H](O)[C@H]3NC(C)=O)[C@H](O)[C@H]2O)[C@H](O)[C@H]1NC(C)=O (stereo partly drawn)	-4	nt	nt	nt	nt	nt
COc1ccc(/C=C2/SC(=O)N(CCC(=O)Nc3ccc(C)cc3)C2=O)cc1OC	30*	nt	-1	6	34	25*
O=C(c1cc(-c2ccccc2Cl)nc2ccc(Br)cc12)N1CCN(c2ccccn2)CC1	19*	-29	4	6	-3	9
O=C(Oc1coc(CSc2ncccn2)cc1=O)c1ccc([N+](=O)[O-])cc1	1	nt	nt	nt	nt	nt
O=C(CCn1c(=S)oc2ccccc21)NCCC1=CCCCC1	-4	-7	0	0	-12	nt
COc1nc(-c2ccc(C)cc2)ccc1-c1noc(-c2cccnc2)n1	22*	-2	0	1	20	8
Cc1cc(C)cc(N(CC(=O)Nc2ccc(C(F)(F)F)cc2)S(=O)(=O)c2c(C)[nH]c(=O)[nH]c2=O)c1	-1	5	0	-2	-11	nt
O=C(NN1C(=O)/C(=C\c2ccc(O)c([N+](=O)[O-])c2)SC1=S)c1ccccc1Cl	28*	-1	-1	0	4	15

Compound activity as filed in PubChem BioAssay.
